# Active and inactive are the calls of the source.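 How the source made its calls, unless noted: active means inhibition of the reporter signal at or above 50%; inactive means inhibition below 50%.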
# Key:
# [1] = inhibitors of TNFa-induced NFkB p65 translocation, primary screen, imaging, HUVEC, MLSMR starter and 10KST1 sets (AID 438;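 active means inhibition above 20% together with a positive visual image hit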;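 further: compound added about 3h40 before a 20 min TNFalpha stimulation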;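 on inhibition: signal is the nuclear over cytoplasmic p65 intensity ratio per well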); details: HUVEC TNFa-induced p65 nuclear translocation; cell count: measured here: nuclei count (cytotoxicity indicator), at 2.08 µM; inhibition: at 2 µM, stronger effect = higher value, 0% TNFa-plus-vehicle, 100% no-TNFa wells
# [2] = reduction of polyQ htt aggregates in cells – imaging, exon1htt(103Q)mCFP cells, high-content imaging, primary screen (AID 483;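 active means visual image review flags a hit and inhibition of aggregation exceeds 20%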;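 further: compound exposure lasted 3 days before fixation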;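 on nuclei count: percent of the per-plate median nuclei count of sample wells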); details: exon1htt(103Q)mCFP cell line, aggregate imaging, at 2 µM; inhibition of aggregation: stronger effect = higher value; nuclei count: measured here: cell count, toxicity
# [3] = endothelial E-selectin expression blockers – imaging, HUVEC, immunofluorescence, MLSMR starter and 10KST1 sets, primary screen (AID 487;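 active means visually confirmed hit in the image check and inhibition above 20%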;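 on inhibition: signal is fraction of cell area covered by stained E-selectin grains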;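 on nuclei count: 100% = median nuclei count of all wells on the same plate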); details: HUVEC TNFalpha-induced E-selectin immunofluorescence imaging, at 2 µM; inhibition: stronger effect = higher value; nuclei count: measured here: cell number, toxicity
# [4] = molecular target: Voltage-gated potassium channel subunit beta-2 (Rattus norvegicus) (UniProt P62483); assay: inhibitors of rat Kvbeta2 reductase activity – biochemical, NADPH fluorescence, primary screen (AID 622;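 active means fluorescence slope higher than the sample average by over 3 SD, cut at about -0.22 in these data, passing the limit was not always enough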;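 further: slope of raw intensity against log time taken from 70 to 1610 s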); details: recombinant KvBeta, 4-cyanobenzaldehyde reduction, at 10 µM, stronger effect = higher value
# [5] = molecular target: Voltage-gated potassium channel subunit beta-2 (Rattus norvegicus) (UniProt P62483); assay: enhancers of rat Kvbeta2 NADPH turnover – biochemical, NADPH fluorescence, primary screen (AID 623;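 active means NADPH fluorescence slope more negative than the mean of all samples by about 3 SD, 99.7% confidence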;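 further: fluorescence intensity change per second fitted from 20 to 320 s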); details: Recombinant KvBeta, NADPH fluorescence decrease slope, 10 min; at 10 µM; stronger effect = lower value
# [6] = molecular target: Muscarinic acetylcholine receptor M4 (Homo sapiens) (UniProt P08173); assay: M4-linked GIRK flux change, two-sided – cell-based, HEK293 M4/GIRK, thallium flux, BTC-AM, M4 allosteric agonist project, primary screen (AID 625;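 active means fluorescence slope after compound addition differing from the mean of all tested samples at 99.7% confidence, mostly higher but some lower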;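 further: thallium influx through GIRK channels coupled to M4 in HEK293 cells with BTC-AM dye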); details: at 10 µM, actives lie on both sides
# Procedure, shortened: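 Assay system: HEK293 cells with M4 receptor and GIRK channels / Controls: carbachol and DMSO controls / Schedule: 1 h dye loading, 2 min kinetic read / Technique: kinetic fluorescence with BTC-AM dye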
# [7] = blockers of RIG-like receptor reporter activation – cell-based, Sendai virus stimulus, luciferase, 10K MLSCN set, TLR/RLR signaling modifier project, primary screen (AID 602276;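 active means inhibition at or above 50% at 10 µM; inactive means inhibition below 50%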;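 further: firefly luciferase from ISG56 promoter only with Renilla not read in this screen; 0% = Sendai virus plus DMSO and 100% = medium plus DMSO without virus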); details: HEK293 RL24 IRF3 luciferase reporter, at 10 µM, stronger effect = higher value
# [8] = TLR3 IRF3 reporter activation blockers – cell-based, poly I:C stimulus, luciferase, 10K MLSCN set, primary screen (AID 602277); details: HEK293-TLR3 RL24 IRF3 luciferase reporter, at 10 µM, stronger effect = higher value
# Chain of Muscarinic acetylcholine receptor M4 (Homo sapiens) (P08173 whole entry, looked up): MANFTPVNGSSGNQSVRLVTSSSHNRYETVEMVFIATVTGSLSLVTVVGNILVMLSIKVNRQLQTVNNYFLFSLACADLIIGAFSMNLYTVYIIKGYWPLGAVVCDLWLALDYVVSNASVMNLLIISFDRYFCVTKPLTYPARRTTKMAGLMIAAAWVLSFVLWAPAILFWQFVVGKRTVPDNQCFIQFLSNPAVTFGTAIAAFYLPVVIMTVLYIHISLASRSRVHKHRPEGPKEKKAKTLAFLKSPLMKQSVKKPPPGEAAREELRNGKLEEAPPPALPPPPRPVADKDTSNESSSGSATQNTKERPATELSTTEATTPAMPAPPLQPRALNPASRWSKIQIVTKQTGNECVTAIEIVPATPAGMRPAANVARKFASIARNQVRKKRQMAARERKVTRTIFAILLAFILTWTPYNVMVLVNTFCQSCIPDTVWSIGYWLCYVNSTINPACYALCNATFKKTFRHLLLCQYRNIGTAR
# Chain of Voltage-gated potassium channel subunit beta-2 (Rattus norvegicus) (P62483 whole entry, looked up): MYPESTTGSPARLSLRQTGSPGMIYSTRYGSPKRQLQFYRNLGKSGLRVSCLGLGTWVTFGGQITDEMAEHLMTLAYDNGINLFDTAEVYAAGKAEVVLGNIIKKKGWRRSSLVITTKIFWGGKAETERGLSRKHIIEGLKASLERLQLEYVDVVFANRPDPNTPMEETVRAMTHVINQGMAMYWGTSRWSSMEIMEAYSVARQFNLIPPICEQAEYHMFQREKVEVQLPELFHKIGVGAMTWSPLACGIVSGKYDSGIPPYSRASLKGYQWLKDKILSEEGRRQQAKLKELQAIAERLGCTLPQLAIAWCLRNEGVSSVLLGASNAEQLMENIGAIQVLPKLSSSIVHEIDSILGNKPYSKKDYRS
Structure (SMILES),cell count [1],inhibition [1],inhibition of aggregation [2],nuclei count [2],inhibition [3],nuclei count [3],fluorescence slope [4],NADPH fluorescence slope [5],fluorescence slope [6],inhibition [7],inhibition [8]
Cc1ccccc1-c1noc(N)c1C#N,515,5.3% (inactive),-0.5% (inactive),95.2%,4.6% (inactive),103%,-0.317 (inactive),-2.3e-05 (inactive),0.00617 (inactive),12.5% (inactive),-2.11% (inactive)
c1ccc(-c2csc(N3CCCCCC3)n2)cc1,403,7.3% (inactive),-6.8% (inactive),112%,-77.2% (inactive),110%,-0.551 (inactive),9.4e-06 (inactive),0.0048 (inactive),-82.9% (inactive),-160% (inactive)
CC1CCCC(NC(=O)CN2CCN(Cc3ccc(Cl)cc3)C2=O)C1C (stereo not drawn),512,-6% (inactive),-24.6% (inactive),58.8%,-27.1% (inactive),98%,-0.553 (inactive),-3.7e-05 (inactive),0.00646 (inactive),14.7% (inactive),20.9% (inactive)
CC(C)(C)OC(=O)N1CC(O)CC1C(=O)OCC(=O)c1ccc(Cl)cc1 (stereo not drawn),445,-7.4% (inactive),22.1% (inactive),105%,-22.9% (inactive),103%,-0.316 (inactive),-6e-05 (inactive),0.00558 (inactive),8.08% (inactive),19.4% (inactive)
CC1CCCC(C(=O)OCc2ccccc2)N1 (stereo not drawn),551,-10.9% (inactive),-31.2% (inactive),113%,-120% (inactive),122%,-0.389 (inactive),3.2e-05 (inactive),0.00626 (inactive),13.2% (inactive),20.1% (inactive)
CCOC(=O)c1cc(-c2ccc3c(c2)OCO3)nc2onc(C)c12,402,3.7% (inactive),21.3% (inactive),64.3%,-64.2% (inactive),106%,-0.00965 (inactive),-7.8e-06 (inactive),0.00537 (inactive),-6.27% (inactive),-18.4% (inactive)
COc1ccc(S(=O)(=O)NCc2ccco2)cc1-c1nnc2c3ccccc3c(C)nn12,723,-2.2% (inactive),-27% (inactive),101%,-77.8% (inactive),106%,-0.444 (inactive),-2.6e-05 (inactive),0.00549 (inactive),12.3% (inactive),11.8% (inactive)
CCCCNC(=O)c1cc(-c2ccc(F)cc2)on1,240,-2.8% (inactive),5.2% (inactive),106%,-39.2% (inactive),120%,-0.483 (inactive),-3.3e-05 (inactive),0.00454 (inactive),-21.5% (inactive),-168% (inactive)

# — PubChem BioAssay
